ChEMBL document CHEMBL1156100, “Design and synthesis of a simplified inhibitor for XIAP-BIR3 domain” (Bioorg Med Chem Lett, 2009)
Activity calls are given as the source filed them. The calls are words filed in the database; no cut-off is given here.

Molecular target: T1, E3 ubiquitin-protein ligase XIAP (Homo sapiens, UniProt P98170)
Experiment: Inhibition of XIAP BIR3 domain at 10 to 100 uM by competitive fluorescence polarization binding assay relative to 1 uM BV6 control

T1 sequence (P98170 whole entry, the tested form may be a part): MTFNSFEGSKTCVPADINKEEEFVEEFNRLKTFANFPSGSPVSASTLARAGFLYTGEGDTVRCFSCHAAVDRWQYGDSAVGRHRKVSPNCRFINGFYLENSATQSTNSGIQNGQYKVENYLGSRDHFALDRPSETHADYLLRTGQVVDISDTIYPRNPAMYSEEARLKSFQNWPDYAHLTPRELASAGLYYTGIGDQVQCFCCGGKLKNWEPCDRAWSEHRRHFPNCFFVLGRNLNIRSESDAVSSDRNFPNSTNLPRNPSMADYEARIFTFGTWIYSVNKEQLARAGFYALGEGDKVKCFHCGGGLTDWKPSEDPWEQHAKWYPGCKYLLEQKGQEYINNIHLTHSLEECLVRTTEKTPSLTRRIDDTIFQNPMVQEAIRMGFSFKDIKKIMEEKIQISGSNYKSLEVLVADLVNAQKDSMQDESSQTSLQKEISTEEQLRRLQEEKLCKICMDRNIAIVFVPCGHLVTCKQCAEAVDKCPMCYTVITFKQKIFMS

SMILES	Activity
CN[C@@H](C)C(=O)Nc1nc2c(s1)CC[C@H]2C(=O)N[C@@H]1CCCc2ccccc21	Active
CN[C@@H](C)C(=O)Nc1nc2c(s1)CC[C@H]2C(=O)N[C@H]1CCCc2ccccc21	inactive
CN[C@@H](C)C(=O)Nc1nc2c(s1)CCC2C(=O)NC1CCCc2ccccc21 (mixture of isomers)	inactive
CN[C@@H](C)C(=O)Nc1nc2c(s1)CC[C@@H]2C(=O)NC1CCCc2ccccc21 (mixture of isomers)	inactive

Molecular target: T1, E3 ubiquitin-protein ligase XIAP
Experiment: Inhibition of XIAP BIR3 domain at 10 to 100 uM by competitive fluorescence polarization binding assay

SMILES	Activity
CN[C@@H](C)C(=O)Nc1nc2c(s1)CCC2C(=O)NCc1ccccc1 (stereo partly drawn)	Active
C[C@H](N)C(=O)Nc1nc2c(s1)CCC2C(=O)NCc1ccccc1 (stereo partly drawn)	Active
CN[C@@H](C)C(=O)Nc1nc2c(s1)CCC2C(=O)NC(c1ccccc1)c1ccccc1 (stereo partly drawn)	Active
CN[C@@H](C)C(=O)Nc1nc2c(s1)CCC2C(=O)NC1CCCc2ccccc21 (mixture of isomers)	Active
C[C@H](N)C(=O)Nc1nc2c(s1)CCC2C(=O)NC1CCCc2ccccc21 (stereo partly drawn)	Active
C[C@H](N)C(=O)Nc1nc2c(s1)CCC2C(=O)NC(c1ccccc1)c1ccccc1 (stereo partly drawn)	Active

Molecular target: T1, E3 ubiquitin-protein ligase XIAP
Experiment: Inhibition of XIAP BIR3 domain at 100 uM by competitive fluorescence polarization binding assay

SMILES	Activity
C[C@H](N)C(=O)Nc1nc2c(s1)CCCCC2C(=O)NC1CCCc2ccccc21 (stereo partly drawn)	inactive
CN[C@@H](C)C(=O)Nc1nc2c(s1)CCCCC2C(=O)NCc1ccccc1 (stereo partly drawn)	inactive
C[C@H](N)C(=O)Nc1nc2c(s1)CCCCC2C(=O)NCc1ccccc1 (stereo partly drawn)	inactive
C[C@H](N)C(=O)Nc1nc2c(s1)CCCCC2C(=O)NC(c1ccccc1)c1ccccc1 (stereo partly drawn)	inactive
CN[C@@H](C)C(=O)Nc1nc2c(s1)CCCCC2C(=O)NC(c1ccccc1)c1ccccc1 (stereo partly drawn)	inactive
CN[C@@H](C)C(=O)Nc1nc2c(s1)CCCCC2C(=O)NC1CCCc2ccccc21 (stereo partly drawn)	inactive

Molecular target: T1, E3 ubiquitin-protein ligase XIAP
Experiment: Inhibition of XIAP BIR3 domain by competitive fluorescence polarization binding assay
In short: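 Competitive fluorescence polarization displacement assay using the XIAP BIR3 domain, with BV6 run in parallel as the reference compound. Binding affinity is expressed as Ki.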

SMILES	Ki [µM]
CN[C@@H](C)C(=O)Nc1nc2c(s1)CC[C@H]2C(=O)N[C@@H]1CCCc2ccccc21	5.58
CN[C@@H](C)C(=O)Nc1nc2c(s1)CCC2C(=O)NC1CCCc2ccccc21 (mixture of isomers)	37
